High-throughput results from PubChem BioAssay.
ARNT-TACC3 inh – ARNT/TACC3 interaction disruption | AlphaScreen His-ARNT PAS-B/GST-TACC3 binding, luminescence; TACC3 fragment carries E629A point mutation | inhibition, % at 9.99 µM | 390,000 tested, 0.66% active | AID 623870;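 active means mean inhibition of replicates at least 50% and at least half of replicates each reaching 50%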;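 further: 0% = complete ARNT plus TACC3 wells and 100% = ARNT alone without TACC3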
FN deposition inh – fibronectin deposition inhibition; AH1F fibroblasts, Alexa488-fibronectin deposition fluorescence, overnight; inhibition, % at 12.6 µM; AID 743247; 350,000 tested, 0.086% active;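 active means mean inhibition across replicates of 30% or more, regardless of how many single replicates reach that level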;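 further: positive control wells lacked labelled fibronectin entirely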
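test system = AH1F fibroblasts assembling fluorescent fibronectin matrix | quantity = 10000 AH1F cells per well | buffer or medium = DMEM plus 2% serum, read in PBS | doses = single dose, pinned | incubation = 1 h cell attachment, overnight exposure to compound and label | detection = fluorescence at 485 nm excitation, 525 nm emission | read-out basis = inhibition from reduced deposited-fibronectin fluorescence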
DENV2 CPE rescue – inhibitors of DENV2 cytopathic effect. AID 651640. CPE inhibition, % at 9.99 µM. DENV2-infected cells, cytopathic effect rescue, plate reader. 350,000 tested, 1.7% active; in the data active means CPE inhibition above about 20%, passing the limit was not always enough; tested in BHK-21 cells;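 further: 0% = median of neutral control wells and 100% = median of positive control wells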
Xi reactivation – X-chromosome reactivation activator; AID 743238; XiGFP mouse fibroblasts, % GFP-positive cells imaging, 3 d; cells co-treated with 5-aza-dC sensitizer; scaled so ellipticine positive control = 100%; activation, % at 7.58 µM; 360,000 tested, 0.055% active;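 active means mean normalized replicate activation at least 10% and every replicate at or above 10%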;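 further: 0% = median of on-plate neutral control wells and 100% = ellipticine 6 µM median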
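Schedule: 3 d treatment, 15 min room-temperature fixation; system: 68-5-11 XiGFP fibroblast line; buffer or medium: DMEM plus 5-aza-dC sensitizer; control set: ellipticine 6 µM positive control; compound: one concentration, pinned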
FGF22 binding-1 – FGF22 (human) thermal shift binding | recombinant FGF22 thermal shift, SYPRO orange fluorescence; percent of sucrose octasulfate shift, DMSO zero | AID 651658 | activity (Tm shift, normalised), % at 9.99 µM | Q9HCT0 | 340,000 tested, 1.5% active;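 active means mean Tm shift, scaled 0 neutral to 100 positive control, at about 1.3% or above, every replicate too, limit read from the data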
Target sequence (Q9HCT0 whole entry, looked up): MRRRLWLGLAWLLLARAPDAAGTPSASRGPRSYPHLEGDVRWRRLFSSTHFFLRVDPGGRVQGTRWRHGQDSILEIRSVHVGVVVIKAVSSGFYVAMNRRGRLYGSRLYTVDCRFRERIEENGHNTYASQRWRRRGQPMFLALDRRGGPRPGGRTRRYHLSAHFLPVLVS
SIRT5 block – sirtuin-5 (human) deacylase inhibition; Q9NXA8; Purified SirT5, succinyl-peptide AMC, trypsin-coupled fluorescence; inhibition, % at 15 µM; 330,000 tested, 1.1% active; AID 652115; in the data active means inhibition above about 15%
Target sequence (Q9NXA8 whole entry, looked up): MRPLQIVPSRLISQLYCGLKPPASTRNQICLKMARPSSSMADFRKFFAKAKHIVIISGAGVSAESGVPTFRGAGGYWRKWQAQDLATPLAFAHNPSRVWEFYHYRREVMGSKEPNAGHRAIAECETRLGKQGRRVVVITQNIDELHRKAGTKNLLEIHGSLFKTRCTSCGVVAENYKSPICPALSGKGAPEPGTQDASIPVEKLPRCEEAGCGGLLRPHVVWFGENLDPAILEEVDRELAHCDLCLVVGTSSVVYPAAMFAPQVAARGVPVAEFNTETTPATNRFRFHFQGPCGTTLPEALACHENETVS
ARNT Alpha ctr-1 – interferes with AlphaScreen signal, flagging false ARNT-TACC3 hits; AC50, µM (highest dose often 68 µM), without a hit: at the top dose activity change, negative = signal decrease; His-ARNT PASB-GST AlphaScreen artifact counter-screen, luminescence; 1,200 tested, 50% active; shares compounds with ARNT-TACC3 inh;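 active means every separate test run was called active for a drop in luminescence, with AC50 within twice the top valid dose, actives reach about 71 µM in these data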
ARNT Alpha ctr-2 – counter-screen for ARNT-TACC3 inhibitors: AlphaScreen artifacts. shares compounds with ARNT-TACC3 inh. 45 tested, 70% active. Dual-tagged His-ARNT PASB-GST AlphaScreen artifact counter-screen. AC50, µM;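 active means luminescence drop, with half-maximal potency fitted within twice the sample's top valid dose, cut at about 70 µM in these data; inactive means the rest, including signal moving the wrong way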
FGF22 binding-2 – FGF22 (human) binding in thermal shift | recombinant FGF22 thermal shift, SYPRO orange fluorescence | thermal shift activity, °C (ΔTm) at 38 µM | shares compounds with FGF22 binding-1 | 1,000 tested, 2% active | AID 720646;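 active means fitted rise in melting shift crosses a set limit at or below the top valid dose tested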
FGF22 TSA – binds human FGF22 shifting its melting temperature | 50 tested, under 10 active | Thermal shift assay, SYPRO orange, melting temperature shift | shares compounds with FGF22 binding-1 | Tm shift (activity), % at 38 µM;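 active means compounds whose fitted dose curve of melting temperature shift rises past a set threshold within the tested doses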
TSA no protein – compound-only SYPRO artifact for FGF22 binders; shares compounds with FGF22 binding-1; 1,000 tested, 2% active; compound-only SYPRO orange thermal shift counter-screen, no protein; AC50, µM (highest dose often 38 µM);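 active means rising signal whose fitted curve reaches the 0.54 level within the top valid dose, showing a melting point, actives reach about 13 µM in these data; inactive means the rest, including activity in the opposite direction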; further: value is where the raw curve crosses a fixed level and not half-maximal
The depositor's hits bear a star; i = inactive; . = not tested or not shown; + = active, no number; [ ] = remark or other dose. An excerpt weighted towards active compounds, which were near 3.8% of everything screened.

SMILES	ARNT-TACC3 inh	FN deposition inh	DENV2 CPE rescue	Xi reactivation	FGF22 binding-1	SIRT5 block	ARNT Alpha ctr-1	others
Cc1nc2ccccc2n1CC(=O)c1ccc(O)c(O)c1	57.1*	-9.6	.	0.0	-0.6	.	1.4%
Cn1cccc1C(=O)Nc1nc(-c2ccccn2)cs1	62.9*	.	.	.	.	.	20.1µM*
NC(=O)CSc1nnc(-c2ccc(O)cc2)n1Cc1ccco1	38.4*	4.3	.	.	.	.	27.8µM*
O=C(Cc1cccnc1)N1CC(=O)N2[C@H](CO)[C@@H](c3ccc(-c4cccc(F)c4)cc3)[C@@H]2C1	.	.	.	0.6	.	.	.
O=C(O)c1ccc(Cl)c(S(=O)(=O)Nc2ccc(S(=O)(=O)N3CCCC3)cc2)c1	-8.4	0.3	-9.3	0.0	1.4*	4.5	.	FGF22 binding-2=-0.133;TSA no protein=i
Cc1cccc(C(=O)Nc2nnc(-c3ccncc3)o2)c1	61.6*	-4.9	2.6	0.2	-0.3	1.8	-27.2%
c1ccc(-c2nnc(-c3ccccn3)nc2N2CCC(N3CCOCC3)CC2)cc1	.	.	.	.	.	.	0.921µM*
COc1cccc(C(=O)Nc2nnc(-c3cccs3)o2)c1	51.8*	2.6	-7.2	0.2	-0.1	4.4	66.5µM*
O=c1[nH]c(-c2ccccn2)nc2ccccc12	64.2*	.	.	.	.	.	-13.1%
COCCNC(=O)C[C@@H]1C[C@H]2c3cc(NC(=O)C4CCOCC4)ccc3O[C@H]2[C@H](CO)O1	+	0.7	24.2*	0.2	0.0	1.4	-7.2%[38 µM]
CC(C)C#Cc1ccc2c(c1)O[C@@H](CN(C)C(=O)C1CCC1)[C@H](C)CN([C@@H](C)CO)S2(=O)=O	.	7.6	.	-1.2	.	.	.
O=[N+]([O-])c1ccc(O)c(/C=N/NC(=S)Nc2ccc(Cl)cc2Cl)c1	12.4	5.7	-2.8	-0.1	0.2	-1.0	.
O=C(NCCCn1ccnc1)C(=O)NCC1OCCN1S(=O)(=O)c1ccc(F)cc1 (configuration not stated)	58.0*	5.3	0.8	0.0	0.0	-7.2	31.6µM*
O=C(CSC1=NNC(c2ccccn2)S1)Nc1ccccc1 (configuration not stated)	58.2*	6.9	-4.3	-0.1	-0.1	-5.7	6.36µM*
O=C(NCCCCO)c1cc(-c2ccccc2)on1	.	.	.	.	.	.	-4.7%[38 µM]
CC(OC(=O)Cc1c(F)cccc1Cl)C(=O)NC1(C#N)CCCCC1 (configuration not stated)	+	-3.8	.	0.3	-0.1	0.2	-8.2%
C[C@H](C(=O)N(C)C[C@H]1OCc2ccccc2-c2ccccc2C(=O)N([C@H](C)CO)C[C@@H]1C)c1ccccc1	.	-13.7	.	-1.0	.	.	.
O=C1O[C@@H](c2ccccc2)[C@@H](c2ccccc2)N2[C@@H](c3ccc(OCCO)cc3)[C@]3(C(=O)Nc4ccc(C#CC5(O)CCCCCC5)cc43)[C@@H](C(=O)N3CCCCCCC3)[C@H]12	21.9	.	10.3	.	-0.1	8.0	.
Nc1ccc(C(=O)Nc2ccccc2C(=O)O)cc1	12.1	0.8	.	.	.	.	.
O=C(C[C@@H]1C[C@@H]2c3cc(NC(=O)C4CCOCC4)ccc3O[C@@H]2[C@H](CO)O1)NCc1cccnc1	54.7*	-7.7	-3.9	0.0	-0.4	-1.6	2.9%[42 µM]
NC(=O)CSc1nnc(-c2cccs2)n1Cc1ccco1	-3.0	-1.2	3.7	0.2	-0.1	-0.3	.
CC(C)Cc1nc2sc3c(=O)n(N)cnc3c2c2c1COC(C)(C)C2	-2.6	.	-4.1	0.5	-0.1	-1.8	.
CC1=Nn2c(nnc2-c2ccccn2)SC1	44.1*	-10.5	.	.	.	.	-14.8%
COC(=O)[C@@H](NS(=O)(=O)c1cc(Br)ccc1Br)C(C)C	.	-0.7	0.4	0.2	-0.1	0.3	.
CCN(CC(=O)NCc1cccs1)CC(=O)Nc1cccc(S(N)(=O)=O)c1	26.3*	-2.2	-0.7	-0.2	-0.1	-1.0	3.3%
SMILES	ARNT-TACC3 inh	FN deposition inh	DENV2 CPE rescue	Xi reactivation	FGF22 binding-1	SIRT5 block	ARNT Alpha ctr-1	others
COc1ccc(S(=O)(=O)N2CCOC2CNC(=O)C(=O)NCCCn2ccnc2)cc1OC (configuration not stated)	59.3*	2.8	2.6	0.0	0.0	-1.9	-23.4%
COC(=O)C1=C(CS(=O)(=O)c2cc(OC)ccc2OC)NC(=O)NC1c1ccc(O)c(OC)c1 (configuration not stated)	-1.2	-1.2	-8.8	0.2	1.5*	-0.8	.	FGF22 binding-2=0.367;FGF22 TSA=0.1;TSA no protein=i
COc1ccc(NC(=O)CSc2nnc(-c3ccccn3)n2N)cc1	55.1*	2.9	.	.	.	.	-33.8%
CNC[C@@H]1OCCCC[C@H](C)Oc2ccc(NS(=O)(=O)c3ccc(C)cc3)cc2C(=O)N([C@@H](C)CO)C[C@H]1C	.	-2.0	-3.2	0.1	-0.5	10.4	.
CNC[C@H]1OCCCC[C@@H](C)Oc2ccc(NC(=O)Nc3ccc(C(F)(F)F)cc3)cc2C(=O)N([C@H](C)CO)C[C@@H]1C	11.3	.	-2.6	-1.0	7.0*	-0.5	.	FGF22 binding-2=0.073[42 µM];TSA no protein=i
CC(C)(C)NC(=O)C[C@H]1C[C@H](C(=O)N2CCCCC2)[C@@]2(C)c3[nH]c4cc(-c5ccco5)ccc4c3CCN2C1=O	-8.6	-3.7	-0.7	0.0	-0.2	-0.3	.
Cc1cnc(CNC(=O)CC2C(=O)NCCN2Cc2ccccc2C(F)(F)F)cn1 (configuration not stated)	-1.1	1.4	-3.4	0.3	-0.3	0.2	.
C[C@@H]1CN([C@@H](C)CO)S(=O)(=O)c2ccc(C3=CCCCC3)cc2O[C@@H]1CN(C)C(=O)C1CC1	-2.6	.	-2.2	-1.0	0.3	4.7	.
Cc1ccc(S(=O)(=O)N2CCc3ccccc3C2)cc1	-10.0	1.9	-3.3	0.0	0.0	-1.8	.
O=C(Cc1n[nH]c(=O)[nH]c1=O)N/N=C/c1c(O)ccc2ccccc12	26.5	5.5	0.2	0.0	1.4*	2.3	.	TSA no protein=10µM*
Nc1nc(-c2ccccn2)nc(N)c1Cc1ccc(Cl)cc1Cl	57.1*	-3.7	-4.6	0.0	0.1	-2.5	25.7µM*	ARNT Alpha ctr-2=11.6*
COc1ccc(-c2cc(NCc3ccccn3)n3ncnc3n2)cc1	52.4*	3.8	.	.	.	.	-0.7%
Cc1ccn(-c2ccc(NC(=O)c3cccs3)cc2)n1	-1.1	7.3	-1.8	0.0	1.8*	-4.8	.	FGF22 binding-2=0.088;FGF22 TSA=-0.1;TSA no protein=i
C[C@@H]1CN(C)C(=O)c2cccc(N(C)C)c2O[C@H]1CN(C)C(=O)OC(C)(C)C	.	3.5	.	0.2	.	.	.
O=S(=O)(N[C@@H]1CC[C@H](CCn2cc(-c3ccccn3)nn2)O[C@H]1CO)c1cccc(F)c1	83.7*	-2.7	0.9	0.6	0.2	0.0	44.5µM*
